For one series, the target named is DNA gyrase subunit B (Staphylococcus aureus, UniProt P0A0K8). Briefly: Inhibition of Staphylococcus aureus DNA gyrase B ATPase activity.
The target in a further series is DNA gyrase (Staphylococcus aureus, UniProt P0A0K8+P20831). Briefly: Inhibition of Staphylococcus aureus DNA gyrase-mediated supercoiling of relaxed DNA using pBR 322 as substrate by agarose gel electrophoresis analysis. It is filed as protein-complex assay.
In series [1] the test system is Staphylococcus aureus. Briefly: Antimicrobial activity against Staphylococcus aureus MTCC 3160 after 16 to 24 hrs by agar dilution method. The series is classed as functional. A digest of the protocol: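 MIC by agar dilution per CLSI on Mueller-Hinton agar. Overnight colonies were suspended to about 10^6 cfu/mL, and 1 mL was added to 19 mL medium. Compounds were made up in 0.9% saline and tested over about 10 doubling dilutions, 100 µM to 0.1 µM. Plates ran 16-20 h at 35 °C in ambient air. MIC was the lowest concentration preventing visible growth.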

Series [2] concerns Staphylococcus aureus. Briefly: Antimicrobial activity against methicillin-resistant Staphylococcus aureus MTCC 96 after 16 to 24 hrs by agar dilution method. It is filed as functional. A digest of the protocol: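 Agar dilution per CLSI guidelines on Mueller-Hinton agar. Overnight colonies suspended to about 10^6 cfu/mL, and 1 mL added to 19 mL medium. Stocks in 0.9% saline, tested over about 10 doubling dilutions from 100 µM to 0.1 µM. Plates incubated at 35 °C in ambient air for 16-20 h. MIC taken as the lowest concentration preventing visible growth.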
(In agar dilution, organisms are placed on agar that contains the substance at set levels.)

The nature of series [3]: Cytotoxicity against human HEK293 cells assessed as reduction in cell viability at 100 uM after 72 hrs by MTT assay. The series is classed as cell-based. The settings on record: read-out: INH. A digest of the protocol:
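HEK-293 cells were seeded at 5000 per well and left 24 h, then washed. They were exposed to 100 µM in RPMI + 5% FBS + 1% penicillin/streptomycin, with final DMSO ≤0.5%, for 72 h at 37 °C in 5% CO2. DMSO-treated cultures served as controls. Viability was read by MTT at 570 nm, in triplicate, as percentage inhibition.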
On the technique in general: Formazan colour is commonly taken as a measure of viable cells.

Series [4] deals with Staphylococcus aureus. The series can be described thus: Inhibition of biofilm formation in methicillin-resistant Staphylococcus aureus MTCC 96 after 24 hr incubation by tissue culture plate method. The settings on record: MTCC 96, 24 h.

Values after ≈ are worked out from the molar mass of the structure shown.

DNA gyrase, sequence (P0A0K8 whole entry): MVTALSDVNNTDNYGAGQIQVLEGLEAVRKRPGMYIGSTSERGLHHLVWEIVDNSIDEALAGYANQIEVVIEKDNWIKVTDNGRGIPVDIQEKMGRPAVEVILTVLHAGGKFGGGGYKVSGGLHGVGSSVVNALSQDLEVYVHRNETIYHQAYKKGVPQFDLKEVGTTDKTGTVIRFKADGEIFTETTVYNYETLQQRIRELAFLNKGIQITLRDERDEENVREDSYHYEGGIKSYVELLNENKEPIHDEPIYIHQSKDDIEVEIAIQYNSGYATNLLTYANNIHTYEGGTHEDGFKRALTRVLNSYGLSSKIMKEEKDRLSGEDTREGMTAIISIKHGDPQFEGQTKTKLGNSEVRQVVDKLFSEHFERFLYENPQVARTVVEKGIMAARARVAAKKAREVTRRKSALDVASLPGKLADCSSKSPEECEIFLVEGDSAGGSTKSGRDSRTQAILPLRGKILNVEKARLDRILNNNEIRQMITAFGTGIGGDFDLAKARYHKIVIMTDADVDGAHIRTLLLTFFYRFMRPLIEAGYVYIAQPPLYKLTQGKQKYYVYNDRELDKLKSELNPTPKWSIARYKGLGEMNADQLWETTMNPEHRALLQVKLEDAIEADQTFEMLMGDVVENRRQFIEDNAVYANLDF
DNA gyrase, sequence (P20831 whole entry): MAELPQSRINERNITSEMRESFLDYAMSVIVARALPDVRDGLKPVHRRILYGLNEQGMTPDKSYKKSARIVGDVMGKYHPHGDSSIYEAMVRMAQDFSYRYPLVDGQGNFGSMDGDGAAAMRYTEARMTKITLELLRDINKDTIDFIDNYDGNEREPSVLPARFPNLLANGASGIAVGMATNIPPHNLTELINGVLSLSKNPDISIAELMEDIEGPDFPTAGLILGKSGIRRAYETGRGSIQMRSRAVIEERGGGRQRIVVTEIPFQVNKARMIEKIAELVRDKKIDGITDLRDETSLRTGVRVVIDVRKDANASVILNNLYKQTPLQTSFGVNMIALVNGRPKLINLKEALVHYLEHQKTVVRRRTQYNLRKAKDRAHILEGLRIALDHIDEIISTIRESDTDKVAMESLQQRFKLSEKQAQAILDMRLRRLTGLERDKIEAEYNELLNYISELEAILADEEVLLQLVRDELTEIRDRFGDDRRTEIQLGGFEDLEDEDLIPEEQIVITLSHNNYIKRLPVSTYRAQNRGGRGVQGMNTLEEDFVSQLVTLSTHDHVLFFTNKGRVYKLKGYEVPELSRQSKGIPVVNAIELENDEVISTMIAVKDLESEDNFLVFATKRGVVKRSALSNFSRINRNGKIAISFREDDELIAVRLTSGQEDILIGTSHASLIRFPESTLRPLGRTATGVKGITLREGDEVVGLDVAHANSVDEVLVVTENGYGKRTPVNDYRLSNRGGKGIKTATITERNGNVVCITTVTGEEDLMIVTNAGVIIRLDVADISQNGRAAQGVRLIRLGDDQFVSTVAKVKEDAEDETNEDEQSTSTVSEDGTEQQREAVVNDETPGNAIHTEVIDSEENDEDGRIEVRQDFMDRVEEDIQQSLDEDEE
DNA gyrase subunit B, sequence (P0A0K8 whole entry): as the sequence (P0A0K8 whole entry) above

By IC50 is commonly meant the point on the concentration scale where inhibition reaches its midpoint. Usually MIC stands for the lowest concentration that inhibits growth of the organism. Consider `O=C(O)CSCC(=O)Nc1ccc(-c2nc3cc([N+](=O)[O-])ccc3[nH]2)cc1`, for which the values for the IC50 against DNA gyrase subunit B, against DNA gyrase and with Staphylococcus aureus [4] were 3.13 µM, 2.1 µM and 10.3 µM, respectively. Further, the MIC against Staphylococcus aureus [1] came to 8.09 µM (≈ 3.12 µg/mL); against Staphylococcus aureus [2], 17 µM (≈ 6.56 µg/mL). Also, in series [3], the cytotoxicity at 72 h, 100 µM stood at 25.2%.

As for `O=C(O)CC(=O)Nc1ccc(-c2nc3cccnc3[nH]2)cc1`, the IC50 against DNA gyrase subunit B was determined as 21.8 µM; against DNA gyrase, 8.9 µM; in the series with Staphylococcus aureus [4] it was 71.9 µM. Moreover, the minimal inhibitory concentration (MIC) against Staphylococcus aureus [1] and in the series on Staphylococcus aureus [2] was 42.2 µM (≈ 12.5 µg/mL) in each case. Further, in series [3], the cytotoxicity at 72 h, 100 µM came to 27.2%.

Consider `O=C(O)CCC(=O)Nc1ccc(-c2nc3cccnc3[nH]2)cc1`, for which the IC50 at DNA gyrase subunit B amounted to 9.23 µM; on DNA gyrase it was 3.13 µM; in the series on Staphylococcus aureus [4], 29.4 µM. Also, the results for the MIC against Staphylococcus aureus [1] and in the series on Staphylococcus aureus [2] were 20.1 µM (≈ 6.25 µg/mL) and 10.1 µM (≈ 3.12 µg/mL), respectively. Further, the cytotoxicity at 72 h, 100 µM in series [3] is 31.1%.

Consider `O=C(O)CCCC(=O)Nc1ccc(-c2nc3cccnc3[nH]2)cc1`, for which the half-inhibitory concentration (IC50) against DNA gyrase subunit B came to 18.5 µM; against DNA gyrase, 6.98 µM; in the series with Staphylococcus aureus [4], 88.1 µM. The MIC with Staphylococcus aureus [1] and in the series on Staphylococcus aureus [2] was 38.5 µM (≈ 12.5 µg/mL) in each case. In addition, in series [3], the cytotoxicity at 72 h, 100 µM worked out at 33.8%.

For the compound `COC(=O)CCCC(=O)Nc1ccc(-c2nc3cccnc3[nH]2)cc1`, the IC50 amounted to 5.23 µM against DNA gyrase subunit B, 6.8 µM against DNA gyrase and 79.3 µM with Staphylococcus aureus [4]. The MIC in the series with Staphylococcus aureus [1] and in the series on Staphylococcus aureus [2] was 36.9 µM (≈ 12.5 µg/mL) in each case. Besides, the cytotoxicity at 72 h, 100 µM in series [3] turned out to be 57.5%.

For the compound `O=C(O)CCCCC(=O)Nc1ccc(-c2nc3cccnc3[nH]2)cc1`, the IC50 at DNA gyrase subunit B worked out at 2.9 µM; against DNA gyrase, 2.1 µM; in the series with Staphylococcus aureus [4], 15.7 µM. Moreover, the MIC in the series with Staphylococcus aureus [1] was 4.61 µM (≈ 1.56 µg/mL); against Staphylococcus aureus [2], 9.23 µM (≈ 3.12 µg/mL). Also, the cytotoxicity at 72 h, 100 µM in series [3] is 22.7%.

Turning to `O=C(O)COCC(=O)Nc1ccc(-c2nc3ccccc3[nH]2)cc1`, the concentration for half-maximal inhibition (IC50) against DNA gyrase subunit B came to 6.01 µM; on DNA gyrase it was 4.81 µM; with Staphylococcus aureus [4], 68.8 µM. Moreover, the figures for the minimal inhibitory concentration (MIC) against Staphylococcus aureus [1] and in the series with Staphylococcus aureus [2] were 38.4 µM (≈ 12.5 µg/mL) and 46.9 µM (≈ 15.3 µg/mL), respectively. Also, the cytotoxicity at 72 h, 100 µM in series [3] worked out at 40%.

Turning to `O=C(O)CSCC(=O)Nc1ccc(-c2nc3ccccc3[nH]2)cc1`, the results for the IC50 on DNA gyrase subunit B, on DNA gyrase and in the series on Staphylococcus aureus [4] were 22.8 µM, 12.5 µM and 82.1 µM, respectively. Further, the MIC was 73.3 µM (≈ 25 µg/mL) in the series with Staphylococcus aureus [1] and 37.6 µM (≈ 12.8 µg/mL) against Staphylococcus aureus [2]. Besides, the cytotoxicity at 72 h, 100 µM in series [3] came to 13.1%.

Turning to `O=C(O)COCC(=O)Nc1ccc(-c2nc3cc(F)ccc3[nH]2)cc1`, the IC50 on DNA gyrase subunit B came out at 6.12 µM; at DNA gyrase, 2.9 µM; in the series on Staphylococcus aureus [4], 19.6 µM. Further, the MIC in the series with Staphylococcus aureus [1] and in the series with Staphylococcus aureus [2] was 9.1 µM (≈ 3.12 µg/mL) each time. For the same compound, the cytotoxicity at 72 h, 100 µM in series [3] was determined as 14.5%.

As to `O=C(O)CSCC(=O)Nc1ccc(-c2nc3cc(F)ccc3[nH]2)cc1`, the IC50 on DNA gyrase subunit B came out at 6.93 µM; on DNA gyrase it was 4.8 µM; in the series with Staphylococcus aureus [4], 59.1 µM. Besides, the MIC with Staphylococcus aureus [1] turned out to be 34.8 µM (≈ 12.5 µg/mL); against Staphylococcus aureus [2], 17.3 µM (≈ 6.22 µg/mL). In addition, the cytotoxicity at 72 h, 100 µM in series [3] was 20.6%.

Consider `O=C(O)COCC(=O)Nc1ccc(-c2nc3cc(Cl)ccc3[nH]2)cc1`, for which the IC50 against DNA gyrase subunit B came out at 15.3 µM; at DNA gyrase, 12.5 µM; with Staphylococcus aureus [4], 71.2 µM. Besides, the MIC in the series on Staphylococcus aureus [1] worked out at 34.7 µM (≈ 12.5 µg/mL); in the series on Staphylococcus aureus [2] it was 69.5 µM (≈ 25 µg/mL). The cytotoxicity at 72 h, 100 µM in series [3] was 29.7%.

For `O=C(O)CSCC(=O)Nc1ccc(-c2nc3cc(Cl)ccc3[nH]2)cc1`, the concentration for half-maximal inhibition (IC50) against DNA gyrase subunit B worked out at 13.8 µM; against DNA gyrase it was 12.1 µM; in the series on Staphylococcus aureus [4], 9.72 µM. The MIC in the series with Staphylococcus aureus [1] and in the series on Staphylococcus aureus [2] was 4.15 µM (≈ 1.56 µg/mL) throughout. In series [3], the cytotoxicity at 72 h, 100 µM stood at 23%.

As for `O=C(O)COCC(=O)Nc1ccc(-c2nc3cc([N+](=O)[O-])ccc3[nH]2)cc1`, the half-inhibitory concentration (IC50) against DNA gyrase subunit B amounted to 8.51 µM; on DNA gyrase, 5.8 µM; with Staphylococcus aureus [4], 83.2 µM. The minimum inhibitory concentration (MIC) against Staphylococcus aureus [1] turned out to be 33.8 µM (≈ 12.5 µg/mL); with Staphylococcus aureus [2] it was 47 µM (≈ 17.4 µg/mL). Moreover, the cytotoxicity at 72 h, 100 µM in series [3] was determined as 31.3%.

The values are drawn from ChEMBL document CHEMBL3352166, “Structure-guided design and development of novel benzimidazole class of compounds targeting DNA gyraseB enzyme of Staphylococcus aureus” (Bioorg Med Chem, 2014).
